Results gathered from unrelated publications.
Compare with care: the assays were run in different laboratories.
DRD2: D(2) dopamine receptor (DRD2, Homo sapiens, UniProt P14416)
MTOR: Serine/threonine-protein kinase mTOR (MTOR, Homo sapiens, UniProt P42345)
EGFR: Epidermal growth factor receptor (EGFR, Homo sapiens, UniProt P00533)

Compound | target | test | setting | measurement | result
COCCCN1CCN(c2ccccc2OC)CC1 | DRD2 | ligand displacement, radioligand |  | Ki | 0.18 µM
CCCC[C@@H](NC(=O)[C@@H](N)Cc1c(C)cc(O)cc1C)C(=O)NCC(=O)N[C@@H](Cc1ccc(F)cc1)C(=O)N(C)CCC[C@@]1(c2ccc(F)cc2)OCc2cc(C#N)ccc21 | DRD2 | ligand displacement, radioligand |  | Ki | 2.7 µM
CC/C=C\C/C=C\C/C=C\CCCCCCCC(=O)O | Liver carboxylesterase (Sus scrofa, UniProt Q29550) | enzyme activity, inhibitor, HPLC |  | Ki | 0.62 µM
OC(c1ccc(F)cc1)C(F)(F)CCN1CCC(O)(c2ccc(Cl)cc2)CC1 (racemic) | DRD2 | cell-free assay, radioligand |  | Ki | 1.96 µM
O=c1c(O)c(-c2ccc(O)c(O)c2)oc2cc(O)ccc12 | MTOR | cell-free assay, competition with immobilised ligand |  | Kd | 11 µM
CC(C)C[C@H](NC(=O)[C@H](Cc1ccccc1)NC(=O)[C@H](Cc1ccc(O)cc1)NC(=O)CNC(=O)[C@H](CCCCN)NC(=O)[C@H](CO)NC(=O)[C@H](CCC(N)=O)NC(=O)CNC(=O)[C@@H](NC(=O)[C@H](CO)NC(=O)[C@@H]1CCCN1C(=O)[C@H](CO)NC(=O)[C@H](CCC(N)=O)NC(=O)[C@H](Cc1ccc(O)cc1)NC(=O)[C@H](CCC(=O)O)NC(=O)[C@H](C)NC(=O)[C@H](CCCCN)NC(=O)[C@@H](N)Cc1ccccc1)C(C)C)C(=O)N[C@@H](Cc1ccccc1)C(=O)N[C@@H](CCCNC(=N)N)C(=O)N1CCC[C@H]1C(=O)N[C@@H](CCCNC(=N)N)C(=O)N[C@@H](CC(N)=O)C(N)=O | Neuromedin-U receptor 2 (Mus musculus, UniProt Q8BZ39) | inositol phosphate, agonist |  | EC50 | 0.000794 µM
C=C1C[C@H]2C[C@@H](c3ccc(Br)cc3)OCC[C@@H](O)CC(=O)O[C@@H]([C@@H](C)O)C[C@@H]3C/C(=C\C(=O)OC)[C@H](OC(=O)CCCCCCC)[C@@](O)(O3)C(C)(C)/C=C/[C@@H](C1)O2 | Protein kinase C delta type (PRKCD, Homo sapiens, UniProt Q05655) | ligand displacement, radioligand |  | Ki | 0.0022 µM
Cc1cc(O)cc(C)c1C[C@H](N)C(=O)N[C@H](C)C(=O)NCC(=O)N[C@@H](Cc1ccc(Cl)cc1)C(=O)N(C)CCC[C@@]1(c2ccc(F)cc2)OCc2cc(C#N)ccc21 | DRD2 | ligand displacement, radioligand |  | Ki | 2.2 µM
CC(C)[C@@H]1NC(=O)CCNC(=O)CCNC(=O)[C@H](Cc2ccc(O)cc2)NC(=O)[C@H](Cc2ccc(O)cc2)NC(=O)[C@H](Cc2ccccc2)NC(=O)[C@@H](Cc2ccc(O)cc2)NC(=O)CSC[C@@H](C(=O)NCC(N)=O)NC(=O)CCNC(=O)[C@H](CCCNC(=N)N)NC(=O)[C@H](CCCNC(=N)N)NC(=O)[C@H](Cc2ccc(O)cc2)NC(=O)[C@H](C(C)C)NC(=O)[C@H](C(C)C)NC(=O)[C@H](CC(N)=O)NC1=O | EGFR | binding, SPR |  | Kd | 1.69 µM
CC[C@H](C)[C@H](NC(=O)[C@@H](N)CCCNC(=N)N)C(=O)N[C@H](C(=O)N1CCC[C@H]1C(=O)N[C@@H](C)C(N)=O)C(C)C | Sequestosome-1 (SQSTM1, Homo sapiens, UniProt Q13501) | binding, MST | pH 7 | Kd | 0.8 µM
Nc1ncc(-c2nc(N3CCOCC3)nc(N3CCOCC3)n2)c(C(F)F)n1 | MTOR | binding, competition with immobilised ligand |  | Kd | 0.0215 µM
Cl.Cl.N.N.N.N.N.N.N.N.[N-3].[Ru+4].[Ru+4] | Calcium uniporter protein, mitochondrial (MCU, Homo sapiens, UniProt Q8NE86) | transporter uptake, inhibitor |  | IC50 | 0.0086 µM
CC(C)[C@@H]1NC(=O)[C@H](CCCNC(=N)N)NC(=O)[C@H](Cc2ccc(O)cc2)NC(=O)[C@H](C(C)C)NC(=O)[C@H](C(C)C)NC(=O)[C@H](CCCNC(=N)N)NC(=O)[C@H](CC(=O)O)NC(=O)[C@H](CC(=O)O)NC(=O)CCNC(=O)[C@H](Cc2ccc(O)cc2)NC(=O)[C@H](Cc2ccc(O)cc2)NC(=O)[C@H](Cc2ccccc2)NC(=O)[C@@H](Cc2ccc(O)cc2)NC(=O)CSC[C@@H](C(=O)NCC(N)=O)NC(=O)CCNC1=O | EGFR | binding, SPR |  | Kd | 0.632 µM
CSCC[C@H](NC(=O)[C@H](CC(C)C)NC(=O)[C@H](Cc1cnc[nH]1)NC(=O)CNC(=O)[C@@H](NC(=O)[C@H](C)NC(=O)[C@H](Cc1c[nH]c2ccccc12)NC(=O)[C@H](CCC(N)=O)NC(=O)[C@H](CC(N)=O)NC(=O)CNC(=O)[C@H](CC(C)C)NC(=O)[C@H](CCCN=C(N)N)NC(=O)[C@H](CCC(N)=O)NC(=O)[C@@H]1CCC(=O)N1)C(C)C)C(N)=O | Bombesin receptor subtype-3 (Brs3, Rattus norvegicus, UniProt Q8K418) | calcium signal, agonist, fluorescence |  | EC50 | > 10 µM
